ChEMBL document CHEMBL3596171, “Interrogating alkyl and arylalkylpolyamino (bis)urea and (bis)thiourea isosteres as potent antimalarial chemotypes against multiple lifecycle forms of Plasmodium falciparum parasites” (Bioorg Med Chem, 2015)
Active and inactive are the calls of the source. No cut-off for these calls is given here.

How the values were obtained:
Plasmodium falciparum [1] = assay: Antiplasmodial activity against asexual intraerythrocytic ring stage of antifolate-resistant Plasmodium falciparum HB3 infected in human O+ erythrocytes assessed as inhibition of parasitic proliferation after 96 hrs by SYBR Green-1 based fluorescence assay; format: functional, organism-based; details: HB3, 96 h
Plasmodium falciparum [2] = assay: Antiplasmodial activity against asexual intraerythrocytic ring stage of chloroquine-sensitive Plasmodium falciparum 3D7 infected in human O+ erythrocytes assessed as inhibition of parasitic proliferation after 96 hrs by SYBR Green-1 based fluorescence assay; format: functional, organism-based; details: 3D7, 96 h
Plasmodium falciparum [3] = assay: Plasmocidal activity against intraerythrocytic early trophozoitic stage of chloroquine-sensitive Plasmodium falciparum 3D7 infected in human O+ erythrocytes assessed as cessation of nuclear division at IC90 after 24 hrs by SYBR Green I-based flow cytometry; format: functional, organism-based
[4] = Selectivity index, ratio of GI50 for human HepG2 cells to IC50 for asexual intraerythrocytic ring stage of chloroquine-sensitive Plasmodium falciparum 3D7 infected in human O+ erythrocytes; format: functional
Plasmodium falciparum [5] = assay: (§1) Plasmocidal activity against intraerythrocytic chloroquine-sensitive Plasmodium falciparum 3D7 infected in human O+ erythrocytes assessed as irreversible inhibition of parasitic viability at IC90 pulsed with compound for 12 hrs followed by drug wash-out measured after 36 hrs by SYBR Green 1 based flow cytometry; format: functional
Summary of the method: (§2)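 Cultures were washed once in RPMI 1640 and diluted 1:40. Proliferation followed at set times over 36 h by SYBR Green I DNA fluorescence.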

Plasmodium falciparum [6] = assay: Plasmocidal activity against intraerythrocytic chloroquine-sensitive Plasmodium falciparum 3D7 infected in human O+ erythrocytes assessed as cessation of nuclear division measured as proportion of schizonts containing 2N nuclear content at IC90 after 96 hrs by SYBR Green I-based flow cytometry; format: functional
Plasmodium falciparum [7] = assay: as §1, with “10XIC90” for “IC90”; format: functional, organism-based; summary of the method: as §2
[8] = Inhibition of NP-40-mediated beta-hematin formation at >400 uM after 5 hrs by pyridine-ferrichrome method; format: functional
Summary of the method: (§3)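 NP-40 detergent (305.5 µM), water and DMSO mixed with compound over a concentration range. Incubated 5 h at 37 °C with hematin in 1 M acetate buffer, pH 4.8, with occasional shaking. β-Hematin measured by the pyridine-ferrichrome method, absorbance at 405 nm. Three biological repeats in triplicate.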

Plasmodium falciparum [9] = assay: Plasmocidal activity against intraerythrocytic chloroquine-sensitive Plasmodium falciparum 3D7 infected in human O+ erythrocytes assessed as cessation of nuclear division measured as proportion of rings/trophozoites containing 1N nuclear content at IC90 after 96 hrs by SYBR Green I-based flow cytometry
Plasmodium falciparum [10] = assay: Antiplasmodial activity against asexual intraerythrocytic ring stage of chloroquine-resistant Plasmodium falciparum W2 infected in human O+ erythrocytes assessed as inhibition of parasitic proliferation after 96 hrs by SYBR Green-1 based fluorescence assay; format: functional, organism-based; details: W2, 96 h
Plasmodium falciparum [11] = assay: Plasmocidal activity against intraerythrocytic chloroquine-sensitive Plasmodium falciparum 3D7 infected in human O+ erythrocytes assessed as inhibition of parasitic proliferation at IC90 after 24 to 96 hrs by flow cytometry; format: functional, organism-based
Plasmodium falciparum [12] = assay: Plasmocidal activity against intraerythrocytic chloroquine-sensitive Plasmodium falciparum 3D7 infected in human O+ erythrocytes assessed as cessation of nuclear division measured as proportion of schizonts containing >2N nuclear content at IC90 after 96 hrs by SYBR Green I-based flow cytometry; format: functional
Plasmodium falciparum [13] = assay: Resistance index, ratio of IC50 for asexual intraerythrocytic ring stage of chloroquine-resistant Plasmodium falciparum W2 infected in human O+ erythrocytes to IC50 for asexual intraerythrocytic ring stage of chloroquine-sensitive Plasmodium falciparum 3D7 infected in human O+ erythrocytes; format: functional
Plasmodium falciparum [14] = assay: Plasmocidal activity against intraerythrocytic early trophozoitic stage of chloroquine-sensitive Plasmodium falciparum 3D7 infected in human O+ erythrocytes assessed as non-progressive pyknotic phenotype with apparently dying morphology at IC90 measured over 48 hrs single lifecycle by Giemsa staining based microscopy; format: functional, organism-based
HepG2 [15] = assay: (§4) Cytotoxicity against human HepG2 cells assessed as inhibition of cell growth after 48 hrs by LDH assay; format: cell-based; details: hepg2, 48 h
[16] = as §4; format: cell-based; details: HepG2 cells
Plasmodium falciparum [17] = assay: Gametocytocidal activity against Plasmodium falciparum NF54-Mal8p1.16-GFP-Luc late (4 to 5) gametocyte assessed as inhibition of parasite viability at 5 uM after 48 hrs by luciferase reporter assay; format: functional, organism-based
Summary of the method: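 NF54 luciferase reporter line; gametocytogenesis induced in glucose-free medium under hypoxia without shaking, with daily medium changes. Mature stage IV/V gametocytes were used on day 10, at 2% gametocytemia and 2% hematocrit. Compound at 5 µM for 48 h, hypoxic, 37 °C, in triplicate; three biological repeats. Read-out was luciferase in lysates with luciferin substrate.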

Plasmodium falciparum [18] = assay: Antiplasmodial activity against chloroquine-resistant Plasmodium falciparum Dd2; format: functional, organism-based
[19] = Inhibition of NP-40-mediated beta-hematin formation after 5 hrs by pyridine-ferrichrome method; format: functional
HepG2 [20] = assay: Cytotoxicity against human HepG2 cells assessed as cell viability at 5000XIC50 for Plasmodium falciparum 3D7 after 48 hrs by LDH assay; format: cell-based; details: hepg2, 48 h
[21] = Inhibition of NP-40-mediated beta-hematin formation at 1 mM after 5 hrs by pyridine-ferrichrome method; format: functional; summary of the method: as §3

Structure (SMILES)	IC50 (Plasmodium falciparum [1]) [µM]	IC50 (Plasmodium falciparum [2]) [µM]	Selectivity Index [4]	IC50 (Plasmodium falciparum [10]) [µM]	Ratio IC50 (Plasmodium falciparum [13])	GI50 (HepG2 [15]) [µM]	further results
N=C(N)NCCCNCCCCNCCCNC(=N)N	14.2	80					
O=C(NCCCNCCCCCNCCCNC(=O)NCCC(c1ccccc1)c1ccccc1)NCCC(c1ccccc1)c1ccccc1	0.056	0.03	5090	0.036	1.2	153	Activity (Plasmodium falciparum [3]): Active; inhibition (INH) (Plasmodium falciparum [5]): >40%; Activity (Plasmodium falciparum [6]): 10%; inhibition (Plasmodium falciparum [7]): Active; inhibition [8]: Active; Activity (Plasmodium falciparum [9]): 88%; inhibition (Plasmodium falciparum [11]): Active; Activity (Plasmodium falciparum [12]): 2%; Activity (Plasmodium falciparum [14]): Active
S=C(NCCCNCCCCCCNCCCNC(=S)NC(c1ccccc1)c1ccccc1)NC(c1ccccc1)c1ccccc1					1.2		GI50 at 48 h [16]: > 200 µM
O=C(NCCCNCCCCCCCNCCCNC(=O)NCCC(c1ccccc1)c1ccccc1)NCCC(c1ccccc1)c1ccccc1					1.13		
O=C(NCCCNCCCCCCCNCCCNC(=O)NC(c1ccccc1)c1ccccc1)NC(c1ccccc1)c1ccccc1					1.7		GI50 at 48 h [16]: > 200 µM
O=C(NCCCNCCCCCCNCCCNC(=O)Nc1ccccc1)Nc1ccccc1					0.3		
S=C(NCCCNCCCCCNCCCNC(=S)NCCC(c1ccccc1)c1ccccc1)NCCC(c1ccccc1)c1ccccc1	0.062	0.076	666	0.041	0.54	50.6	inhibition (Plasmodium falciparum [17]): Active
C(CCCNCCCNCC1CCCCCC1)CCCNCCCNCC1CCCCCC1		0.11					IC50 (Plasmodium falciparum [18]): 0.12 µM
N=C(N)NCCCNCCCNCCCNC(=N)N	110	147					
S=C(NCCCNCCCCCNCCCNC(=S)NCC(c1ccccc1)c1ccccc1)NCC(c1ccccc1)c1ccccc1	0.056	0.04	1305	0.047	1.18	52.2	IC50 [19]: 16.7 µM
S=C(NCCCNCCCCCNCCCNC(=S)NCc1ccccc1)NCc1ccccc1	0.178	0.249	>5000	0.042	0.17		Activity (HepG2 [20]): 100%
O=C(NCCCNCCCCCNCCCNC(=O)Nc1ccccc1)Nc1ccccc1	0.177	0.246	>5000	0.049	0.2		Activity (HepG2 [20]): 100%
S=C(NCCCNCCCCCCNCCCNC(=S)NCc1ccccc1)NCc1ccccc1					1.9		GI50 at 48 h [16]: > 200 µM
O=C(NCCCNCCCCCCCNCCCNC(=O)NCC(c1ccccc1)c1ccccc1)NCC(c1ccccc1)c1ccccc1					1.4		
S=C(NCCCNCCCCCNCCCNC(=S)NC(c1ccccc1)c1ccccc1)NC(c1ccccc1)c1ccccc1	0.075	0.068	659	0.035	0.51	44.8	inhibition (Plasmodium falciparum [17]): Active
N=C(N)NCCCNCCCCCCCNCCCNC(=N)N	70.3						
O=C(NCCCNCCCCCNCCCNC(=O)NCC(c1ccccc1)c1ccccc1)NCC(c1ccccc1)c1ccccc1	0.04	0.028	3375	0.018	0.64	94.5	Activity (Plasmodium falciparum [3]): Active; inhibition (Plasmodium falciparum [11]): Active
O=C(NCCCNCCCCCNCCCNC(=O)NCc1ccccc1)NCc1ccccc1	0.593	0.793	2456	0.171	0.22	1950	inhibition [21]: inactive
S=C(NCCCNCCCCNCCCNC(=S)NCc1ccccc1)NCc1ccccc1							GI50 at 48 h [16]: > 200 µM
O=C(NCCCNCCCCCNCCCNC(=O)NC(c1ccccc1)c1ccccc1)NC(c1ccccc1)c1ccccc1	0.065	0.047	5113	0.02	0.43	240	
